ChEMBL document CHEMBL1154732, “A 4-aminoquinoline derivative that markedly sensitizes tumor cell killing by Akt inhibitors with a minimum cytotoxicity to non-cancer cells” (2010)

Key:
Format in all cases: functional
[1] = Cytotoxicity against human 184B5 cells after 48 hrs by SRB assay in presence of 0.04 uM (E)-5-(benzo[d]thiazol-2-yl)-3-ethyl-2-(2-(methyl(phenyl)amino)vinyl)-1-phenyl-1H-benzo[d]imidazol-3-ium iodide; conditions: 184B5, 48 h
Summary of the method: (§1)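 184B5 immortalized breast epithelial cells were grown in mammary epithelial basal medium with MEGM supplements at 37 °C, 5% CO2. Cells (5000–10,000/well) were preincubated 24 h, then exposed to seven concentrations for 48 h, with the listed partner drug fixed at its stated level. Cells were TCA-fixed, SRB-stained and read at 515–564 nm. Final DMSO was ≤0.1%.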

[2] = Cytotoxicity against human 184B5 cells after 48 hrs by SRB assay in presence of 0.4 uM 1-(1-(4-(7-phenyl-1H-imidazo[4,5-g]quinoxalin-6-yl)benzyl)piperidin-4-yl)-1H-benzo[d]imidazol-2(3H)-one; summary of the method: as §1
MDA-MB-468 [3] = assay: Cytotoxicity against human MDA-MB-468 cells after 48 hrs by SRB assay in presence of 3.5 uM 4-(2-chloro-10H-phenoxazin-10-yl)-N,N-diethylbutan-1-amine hydrochloride; conditions: MDA-MB-468, 48 h
Summary of the method: (§2)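 Breast cancer cells were grown in RPMI 1640 with 10% FBS and 2 mM L-glutamine at 37 °C, 5% CO2, seeded at 5000–10,000/well and allowed 24 h before dosing. Compounds were given as seven serially diluted concentrations for 48 h, with any partner drug held constant, at ≤0.1% final DMSO. Cells were TCA-fixed, SRB-stained and read at 515–564 nm. GI50 came from a variable-slope sigmoidal fit of growth relative to time-zero and untreated wells; values are means of triplicates from ≥3 experiments.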

MDA-MB-468 [4] = assay: Cytotoxicity against human MDA-MB-468 cells after 48 hrs by SRB assay; conditions: MDA-MB-468, 48 h; summary of the method: as §2
MDA-MB-231 [5] = assay: Cytotoxicity against human MDA-MB-231 cells after 48 hrs by SRB assay in presence of 0.04 uM (E)-5-(benzo[d]thiazol-2-yl)-3-ethyl-2-(2-(methyl(phenyl)amino)vinyl)-1-phenyl-1H-benzo[d]imidazol-3-ium iodide; conditions: MDA-MB-231, 48 h; summary of the method: as §2
MCF7 [6] = assay: Cytotoxicity against human MCF7 cells after 48 hrs by SRB assay; conditions: MCF7, 48 h; summary of the method: as §2
MDA-MB-231 [7] = assay: Cytotoxicity against human MDA-MB-231 cells after 48 hrs by SRB assay in presence of 0.5 uM 2-morpholino-8-phenyl-4H-chromen-4-one; conditions: MDA-MB-231, 48 h; summary of the method: as §2
MDA-MB-468 [8] = assay: Cytotoxicity against human MDA-MB-468 cells after 48 hrs by SRB assay in presence of 0.04 uM (E)-5-(benzo[d]thiazol-2-yl)-3-ethyl-2-(2-(methyl(phenyl)amino)vinyl)-1-phenyl-1H-benzo[d]imidazol-3-ium iodide; conditions: MDA-MB-468, 48 h; summary of the method: as §2
MDA-MB-231 [9] = assay: Cytotoxicity against human MDA-MB-231 cells after 48 hrs by SRB assay in presence of 3.5 uM 4-(2-chloro-10H-phenoxazin-10-yl)-N,N-diethylbutan-1-amine hydrochloride; conditions: MDA-MB-231, 48 h; summary of the method: as §2
[10] = Cytotoxicity against human 184B5 cells after 48 hrs by SRB assay; conditions: 184B5, 48 h; summary of the method: as §1
MDA-MB-468 [11] = assay: Cytotoxicity against human MDA-MB-468 cells after 48 hrs by SRB assay in presence of 0.4 uM 1-(1-(4-(7-phenyl-1H-imidazo[4,5-g]quinoxalin-6-yl)benzyl)piperidin-4-yl)-1H-benzo[d]imidazol-2(3H)-one; summary of the method: as §2
MCF7 [12] = assay: Cytotoxicity against human MCF7 cells after 48 hrs by SRB assay in presence of 0.4 uM 1-(1-(4-(7-phenyl-1H-imidazo[4,5-g]quinoxalin-6-yl)benzyl)piperidin-4-yl)-1H-benzo[d]imidazol-2(3H)-one; summary of the method: as §2
MCF7 [13] = assay: Cytotoxicity against human MCF7 cells after 48 hrs by SRB assay in presence of 0.5 uM 2-morpholino-8-phenyl-4H-chromen-4-one; conditions: MCF7, 48 h; summary of the method: as §2
[14] = Cytotoxicity against human 184B5 cells after 48 hrs by SRB assay in presence of 3.5 uM 4-(2-chloro-10H-phenoxazin-10-yl)-N,N-diethylbutan-1-amine hydrochloride; conditions: 184B5, 48 h; summary of the method: as §1
MDA-MB-231 [15] = assay: Cytotoxicity against human MDA-MB-231 cells after 48 hrs by SRB assay in presence of 0.4 uM 1-(1-(4-(7-phenyl-1H-imidazo[4,5-g]quinoxalin-6-yl)benzyl)piperidin-4-yl)-1H-benzo[d]imidazol-2(3H)-one; summary of the method: as §2
MCF7 [16] = assay: Cytotoxicity against human MCF7 cells after 48 hrs by SRB assay in presence of 0.04 uM (E)-5-(benzo[d]thiazol-2-yl)-3-ethyl-2-(2-(methyl(phenyl)amino)vinyl)-1-phenyl-1H-benzo[d]imidazol-3-ium iodide; conditions: MCF7, 48 h; summary of the method: as §2
[17] = Cytotoxicity against human 184B5 cells after 48 hrs by SRB assay in presence of 0.5 uM 2-morpholino-8-phenyl-4H-chromen-4-one; conditions: 184B5, 48 h; summary of the method: as §1
MCF7 [18] = assay: Cytotoxicity against human MCF7 cells after 48 hrs by SRB assay in presence of 3.5 uM 4-(2-chloro-10H-phenoxazin-10-yl)-N,N-diethylbutan-1-amine hydrochloride; conditions: MCF7, 48 h; summary of the method: as §2
MDA-MB-468 [19] = assay: Cytotoxicity against human MDA-MB-468 cells after 48 hrs by SRB assay in presence of 0.5 uM 2-morpholino-8-phenyl-4H-chromen-4-one; conditions: MDA-MB-468, 48 h; summary of the method: as §2
MDA-MB-231 [20] = assay: Cytotoxicity against human MDA-MB-231 cells after 48 hrs by SRB assay; conditions: MDA-MB-231, 48 h; summary of the method: as §2

SMILES	GI50 [1] [µM]	GI50 [2] [µM]	GI50 (MDA-MB-468 [3]) [µM]	GI50 (MDA-MB-468 [4]) [µM]	GI50 (MDA-MB-231 [5]) [µM]	GI50 (MCF7 [6]) [µM]	GI50 (MDA-MB-231 [7]) [µM]	GI50 (MDA-MB-468 [8]) [µM]	GI50 (MDA-MB-231 [9]) [nM]	GI50 [10] [µM]	GI50 (MDA-MB-468 [11]) [µM]	GI50 (MCF7 [12]) [nM]	GI50 (MCF7 [13]) [µM]	GI50 [14] [µM]	GI50 (MDA-MB-231 [15]) [µM]	GI50 (MCF7 [16]) [µM]	GI50 [17] [µM]	GI50 (MCF7 [18]) [µM]	GI50 (MDA-MB-468 [19]) [µM]	GI50 (MDA-MB-231 [20]) [µM]
COc1ccc2c(NCCN(C)C)ccnc2c1	> 20	> 20	5.66	4.8	4.49	3.89	9.45	5.85	1240	44.6	5.91	1820	2.65	> 20	0.74	3.54	> 20	3.66	7.62	
CN(C)CCNc1ccnc2cc(F)ccc12	> 20	> 20	4.61	8.73	2.5	3.42	9.45	4.87	2000	40.4	4.95	1730	2.64	> 20	1.94	2.56	> 20	3.26	7.62	7.08
CCCCNc1ccnc2cc(F)ccc12	12.4	14.9	1.44	1.41	7.25	1.98	12.3	2.69	3740	18.7	2.09	1630	3.17	8.19	5.63	5.78	12.5	3.7	3.5	6.32
CCCCNc1ccnc2cc(Cl)ccc12	> 20	16.6	4.3	6.02	12.3	8.45	11.3	3.95	6500	18.4	7.09	5600	9.55	19.4	8.8	10.2	> 20	11.4	7.42	15.9
CCN(CC)CCCC(C)Nc1ccnc2cc(Cl)ccc12 (stereo unspecified) [CHLOROQUINE PHOSPHATE]	> 20	> 20	2.81		8.33		18.8	6.53	6080	76.1	6.83	5510	7.71	> 20	12.6	7.54	> 20	11.8	9.14	
CN(C)CCNc1ccnc2cc(Cl)ccc12	> 20	> 20	3.24	13.3	5.66	15.4	9.88	3.43	740	44.5	6.5	3320	7.54	> 20	2.87	4.96	> 20	7.37	19.3	8.59
